In ChEMBL document CHEMBL1147498, “6-aryl-2,4-dioxo-5-hexenoic acids, novel integrase inhibitors active against HIV-1 multiplication in cell-based assays” (Bioorg Med Chem Lett, 2004):
Where “and” joins values, the source holds several entries; their conditions need not be identical. Equal values may be shown once.

Assays:
MT4 = assay: Effective concentration required to reduce the exponential growth of MT-4/KB cells; assay type: functional, cell-based; conditions: Homo sapiens
Summary of the method: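 Cell-based HIV-1 multiplication assay in MT-4 cells, run in parallel with cytotoxicity on mock-infected cells. Value is the concentration giving 50% reduction of exponential growth of MT-4/KB cells. Mean of three independent determinations.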

[1] = (§1) Cytotoxic concentration required to reduce the viability of mock-infected cells was determined by using MTT assay
Summary of the method: (§2)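 Viability of mock-infected cells read by MTT, run in parallel with the antiviral assay. Value is the dose giving a 50% loss of viability. Mean of three independent determinations.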

[2] = biological target: Human immunodeficiency virus type 1 integrase (Human immunodeficiency virus 1, UniProt Q7ZJM1); assay: Inhibitory activity against HIV-1 integrase.
[3] = as §1; assay type: functional; summary of the method: as §2
[4] = Selectivity index was determined; assay type: functional

Human immunodeficiency virus type 1 integrase, sequence (Q7ZJM1 whole entry): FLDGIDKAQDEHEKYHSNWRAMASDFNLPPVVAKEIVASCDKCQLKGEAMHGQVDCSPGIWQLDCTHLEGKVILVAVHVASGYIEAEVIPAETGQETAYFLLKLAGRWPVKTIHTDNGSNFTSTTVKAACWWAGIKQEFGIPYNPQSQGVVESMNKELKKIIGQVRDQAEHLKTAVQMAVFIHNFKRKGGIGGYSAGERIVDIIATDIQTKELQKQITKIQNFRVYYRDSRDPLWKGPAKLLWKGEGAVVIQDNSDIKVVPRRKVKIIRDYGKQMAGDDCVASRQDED

IC50 [2]	SMILES	EC50 (MT4)	CC50 [1]	CC50 [3]	Selectivity index [4]
–	O=C(/C=C/c1cccn1Cc1ccccc1)CC(=O)C(=O)O	1.5 µM	61 µM	–	–
–	CCOC(=O)C(=O)CC(=O)/C=C/c1cccn1Cc1ccc(OC)cc1	> 27 µM	27 µM	–	–
76 µM and 92 µM	O=C(/C=C/c1cccn1Cc1ccc([N+](=O)[O-])cc1)CC(=O)C(=O)O	> 33 µM	–	33 µM	–
–	CCOC(=O)C(=O)CC(=O)/C=C/c1cccn1Cc1ccccc1	–	17 µM	–	–
61 µM and 72 µM	O=C(/C=C/c1cccn1Cc1ccc(F)cc1)CC(=O)C(=O)O	11 µM	80 µM	–	7.3
–	Cc1ccc(Cn2cccc2/C=C/C(=O)CC(=O)C(=O)O)cc1	> 41 µM	41 µM	–	–
–	CCOC(=O)C(=O)CC(=O)/C=C/c1cccn1Cc1ccc(F)cc1	12 µM	55 µM	–	–
57 µM and 45 µM	CCOC(=O)C(=O)CC(=O)/C=C/c1cccn1Cc1ccc([N+](=O)[O-])cc1	> 31 µM	31 µM	–	–
–	CCOC(=O)C(=O)CC(=O)/C=C/c1cccn1Cc1ccc(Cl)cc1	> 52 µM	52 µM	–	–
–	CCOC(=O)C(=O)CC(=O)/C=C/c1cccn1Cc1ccc(C)cc1	> 7 µM	7 µM	–	–
50 µM and 65 µM	O=C(/C=C/c1cccn1Cc1ccc(Cl)cc1)CC(=O)C(=O)O	> 95 µM	95 µM	–	–
–	COc1ccc(Cn2cccc2/C=C/C(=O)CC(=O)C(=O)O)cc1	> 78 µM	78 µM	–	–
–	O=C(O)C(=O)CC(=O)c1cccn1Cc1ccc(F)cc1	1.5 µM	–	–	–
